Reference: paper PMC2931272 (Antiviral chemistry & chemotherapy, 2009)
Blank lines part the entries; values can stand above or below the molecule they belong to.

Assays:
[1] = Cytotoxicity by neutral red assay in HFF; format: cell-based; conditions: human, human foreskin fibroblasts (HFF)
[2] = Kinetics of hydrolysis at pH 7.0; format: physicochemical; conditions: phosphate buffer
[3] = Stability of prodrug / conversion to cyclopropavir in mouse whole blood; format: in vitro ADME; conditions: for First order rate constant of conversion to cyclopropavir (5) / half live of conversion to cyclopropavir (5): 50 μM
Outline: (§1)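 Blood was drawn by cardiac puncture from anaesthetised male Swiss-Webster mice into EDTA(K3) and iced; plasma was spun 10 min at 1100 × G, 4°C. Blood or plasma was spiked from a DMSO stock to a 50 μM final and held at 0°C (ice water) or 37°C. A no-incubation control was processed straight after spiking. Timed aliquots were frozen (blood first spun 2200 × G, 5 min, 4°C). Prodrug and parent were measured by HPLC, UV.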

[4] = Stability of prodrug / conversion to cyclopropavir in mouse plasma; format: in vitro ADME; conditions: for First order rate constant of conversion to cyclopropavir (5) / half live of conversion to cyclopropavir (5): 50 μM
Outline: as §1

[5] = Visual cytotoxicity in uninfected HFF's used in plaque reduction assays; format: cell-based; conditions: human, uninfected human foreskin fibroblasts (HFF)
[6] = Pharmacokinetics after IV bolus dosing of prodrug; format: in vivo; conditions: mice, IV 24.6 mg/kg prodrug
[7] = pH 7.08, 37 °C; cited from earlier work
[8] = analyte prodrug (6), two compartments model

half-life at 2.25 mM [2]: 22.5 h
half-life at 50 μM ([3]; male, Swiss-Webster, mouse, whole blood): 22 h
First order rate constant of conversion to cyclopropavir (5) ([3]; mouse whole blood, 0°C): 0.0005 min.^−1
half live of conversion to cyclopropavir (5) ([3]; mouse whole blood, 0°C): 1310 min
First order rate constant of conversion to cyclopropavir (5) ([3]; mouse whole blood, 37°C): 0.0087 min.^−1
half live of conversion to cyclopropavir (5) ([3]; mouse whole blood, 37°C): 80 min
conversion of valcyclopropavir (6) to cyclopropavir (5), no incubation ([3]; mouse whole blood, processed immediately after spiking): 9.0%
First order rate constant of conversion to cyclopropavir (5) ([4]; 0°C): 0.0010 min.^−1
half live of conversion to cyclopropavir (5) ([4]; 0°C): 727 min
First order rate constant of conversion to cyclopropavir (5) ([4]; 37°C): 0.0172 min.^−1
half live of conversion to cyclopropavir (5) ([4]; 37°C): 40.4 min
conversion of valcyclopropavir (6) to cyclopropavir (5), no incubation ([4]; processed immediately after spiking): 3.7%
Rate constant of distribution phase, α [6, 8]: 0.25 min.^−1
Rate constant of elimination phase, β [6, 8]: 0.00263 min.^−1
Volume of main compartment, V [6, 8]: 0.0753 L/kg
AUC ([6]; male, Swiss-Webster, mouse, plasma, iv, 24.6 mg/kg, Area under the curve, AUC, analyte prodrug (6), single compartment first order elimination model): 1.02 µg·h/mL
clearance ([6]; male, Swiss-Webster, mouse, plasma, iv, 24.6 mg/kg, Clearance (Cl), analyte prodrug (6), single compartment first order elimination model): 402 mL/min
half-life ([6]; male, Swiss-Webster, mouse, plasma, iv, 24.6 mg/kg, Half-life, T1/2, analyte prodrug (6), single compartment first order elimination model): 2.68 h
SMILES: CC(C)[C@H](N)C(=O)OCC1(CO)C/C1=C/n1cnc2c(=O)[nH]c(N)nc21.Cl (mixture of isomers) [Valcyclopropavir (6), (Z)-9-{[2-Hydroxymethyl-2-(L-valyloxymethyl)cyclopropylidene]methyl}guanine Hydrochloride]
CC50 [1]: > 300 µM
CC50 [5]: > 100 µM

SMILES: Nc1nc2c(ncn2/C=C2/CC2(CO)CO)c(=O)[nH]1 [Cyclopropavir (5)]
CC50 [1]: > 380 µM
CC50 [5]: > 100 µM

SMILES: Nc1nc(O)c2ncn(COC(CO)CO)c2n1 [Ganciclovir, reference compound]
CC50 [1]: > 100 µM
CC50 [5]: > 100 µM

SMILES: CC(C)[C@H](N)C(=O)OCC(CO)OCn1cnc2c(=O)nc(N)[nH]c21 (stereo partly shown) [valganciclovir (2)]
half-life of hydrolysis [7]: 11 h
